Assays:
[1] = target: Protease (Human immunodeficiency virus 1) (UniProt Q9YQ12); assay: Inhibition of recombinant HIV1 protease at 10 uM by HPLC method
Summary of the method: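 Recombinant HIV-1 protease with HIV-1 Protease Substrate III in 50 mM sodium acetate pH 4.9, 200 mM NaCl, 5 mM DTT, 10% glycerol; inhibitors added from DMSO (5% v/v final). Enzyme addition starts the reaction, run 3.5 min at 37 °C, then quenched with 10% TFA. Substrate conversion is read by reverse-phase C18 HPLC (5–50% acetonitrile, 0.1% TFA), against inhibitor-free 5% DMSO baseline.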

[2] = tested on: Human immunodeficiency virus 1; assay: Antiviral activity against HIV1 assessed as inhibition of viral infection at 10 uM by cell-based assay; format: functional
[3] = tested on: Human immunodeficiency virus 1; assay: Antiviral activity against HIV1 assessed as inhibition of viral infection by cell-based assay; format: functional, organism-based

Protease (Human immunodeficiency virus 1), sequence (Q9YQ12 as listed by the source): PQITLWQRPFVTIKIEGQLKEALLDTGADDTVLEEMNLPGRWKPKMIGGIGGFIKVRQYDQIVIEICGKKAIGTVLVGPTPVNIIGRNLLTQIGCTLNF

Row | inhibition [1] [%] | IC50 [3] [µM] | SMILES | inhibition at 10 µM [2] [%]
1 | 90 | – | CNC(=O)[C@H](NC(=O)[C@@H](Cc1ccccc1)C[S+]([O-])C[C@H](Cc1ccccc1)C(=O)N[C@@H](C(=O)NC)C(C)C)C(C)C | 2.1
2 | 51 | – | O=C(N[C@@H](CO)c1ccccc1)[C@@H](CSC[C@@H](Cc1ccccc1)C(=O)N[C@@H](CO)c1ccccc1)Cc1ccccc1 | 15.4
3 | – | > 10 | CN=[S+]([O-])(C[C@H](Cc1ccccc1)C(=O)N[C@@H]1c2ccccc2C[C@@H]1O)C[C@H](Cc1ccccc1)C(=O)N[C@@H]1c2ccccc2C[C@@H]1O | –
4 | 87 | – | N=[S+]([O-])(C[C@H](Cc1ccccc1)C(=O)N[C@@H](CO)c1ccccc1)C[C@H](Cc1ccccc1)C(=O)N[C@@H](CO)c1ccccc1 | 0
5 | 50 | – | O=C(N[C@H](CO)c1ccccc1)[C@@H](Cc1ccccc1)C[S+]([O-])C[C@H](Cc1ccccc1)C(=O)N[C@H](CO)c1ccccc1 | 2.5
6 | 47 | – | O=C(N[C@@H](CO)c1ccccc1)[C@@H](Cc1ccccc1)C[S+]([O-])C[C@H](Cc1ccccc1)C(=O)N[C@@H](CO)c1ccccc1 | 0
7 | 87 | – | CNC(=O)[C@@H](NC(=O)[C@@H](CSC[C@@H](Cc1ccccc1)C(=O)N[C@H](C(=O)NC)C(C)C)Cc1ccccc1)C(C)C | 12.6
8 | 41 | – | O=C(N[C@H](CO)c1ccccc1)[C@@H](CSC[C@@H](Cc1ccccc1)C(=O)N[C@H](CO)c1ccccc1)Cc1ccccc1 | 1.4
9 | 54 | – | N=[S+]([O-])(C[C@H](Cc1ccccc1)C(=O)N[C@H](CO)c1ccccc1)C[C@H](Cc1ccccc1)C(=O)N[C@H](CO)c1ccccc1 | 0
10 | 99 | – | CNC(=O)[C@H](NC(=O)[C@@H](Cc1ccccc1)C[S+](=N)([O-])C[C@H](Cc1ccccc1)C(=O)N[C@@H](C(=O)NC)C(C)C)C(C)C | 5.5

— ChEMBL document CHEMBL1157558, “Design, asymmetric synthesis, and evaluation of pseudosymmetric sulfoximine inhibitors against HIV-1 protease” (Bioorg Med Chem, 2010)
